Here are results for four molecules from ChEMBL document CHEMBL3414486, “Synthesis of heterocycle-modified betulinic acid derivatives as antitumor agents” (Eur J Med Chem, 2015).

What is called pIC50 is the IC50 on a negative log10 scale, so that one unit is a factor of ten.

Structures are written as SMILES. pIC50: −log10 of the molar value.

The test system of test [1] is T47D. In words: Selectivity index, ratio of IC50 for HAF to IC50 for human T47D cells. In a few lines: (§1)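 SRB viability assay. Cells are seeded for 24 h, then exposed for 96 h to a concentration series from 20 mM DMSO stocks, with a DMSO control. Cells are fixed in 50% TCA (2 h, 4 °C), stained with 0.4% SRB for 10 min and washed with 1% acetic acid. Bound dye is dissolved in 10 mM Tris base and read at 515 nm. IC50 is averaged from at least 3 independent experiments. SI is IC50 in HAF divided by IC50 in the cancer line.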

Test [2] has as its system DU-145. Put plainly: Cytotoxicity against human DU145 cells assessed as growth inhibition after 96 hrs by SRB assay. As to conditions: DU-145, 96 h. In kind it is functional, cell-based. In a few lines: as §1
Background: In SRB staining, fixed cells bind dye roughly in proportion to their protein.

Test [3] is described as follows: Selectivity index, ratio of IC50 for HAF to IC50 for human MDA-MB-231 cells. In a few lines: as §1
Test [4] concerns HCT-116. Put plainly: Selectivity index, ratio of IC50 for HAF to IC50 for human HCT116 cells. Summed up: as §1
Test [5] in a line: Cytotoxicity against human PC3 cells assessed as growth inhibition after 96 hrs by SRB assay. It counts as functional, cell-based. As to conditions: PC-3, 96 h. Summed up: as §1
The subject of test [6] is HT-29. Put plainly: Selectivity index, ratio of IC50 for HAF to IC50 for human HT-29 cells. Summed up: as §1
Test [7] concerns MCF7. In words: Cytotoxicity against human MCF7 cells assessed as growth inhibition after 96 hrs by SRB assay. It counts as functional, cell-based. The following applies: MCF7, 96 h. In a few lines:
as §1

The test system of test [8] is 4T1. In words: Selectivity index, ratio of IC50 for HAF to IC50 for mouse 4T1 cells. Summed up:
as §1

For test [9], the system named is DU-145. Put plainly: Selectivity index, ratio of IC50 for HAF to IC50 for human DU145 cells. Summed up:
as §1

Test [10] can be described thus: Cytotoxicity against human HCT116 cells assessed as growth inhibition after 96 hrs by SRB assay. The following applies: HCT-116, 96 h. It counts as functional, cell-based. Summed up: as §1
A short description of test [11]: Cytotoxicity against HAF assessed as growth inhibition after 96 hrs by SRB assay. The following applies: Homo sapiens. Summed up:
as §1

Test [12] relates to NCI/ADR-RES. Put plainly: Selectivity index, ratio of IC50 for HAF to IC50 for human MCF7/ADR cells. Summed up: as §1
A short description of test [13]: Cytotoxicity against human MCF7/ADR cells assessed as growth inhibition after 96 hrs by SRB assay. In kind it is functional, cell-based. As to conditions: NCI/ADR-RES. In a few lines:
as §1

The subject of test [14] is T47D. Put plainly: Cytotoxicity against human T47D cells assessed as growth inhibition after 96 hrs by SRB assay. It counts as functional, cell-based. Summed up: as §1
The subject of test [15] is HT-29. In words: Cytotoxicity against human HT-29 cells assessed as growth inhibition after 96 hrs by SRB assay. It counts as functional, cell-based. The following applies: HT-29, 96 h. In a few lines: as §1
Test [16] has as its system MCF7. In words: Selectivity index, ratio of IC50 for HAF to IC50 for human MCF7 cells. In a few lines:
as §1

The subject of test [17] is PC-3. In words: Selectivity index, ratio of IC50 for HAF to IC50 for human PC3 cells. In a few lines: as §1
Test [18] deals with 4T1. In words: Cytotoxicity against mouse 4T1 cells assessed as growth inhibition after 96 hrs by SRB assay. It counts as functional, cell-based. As to conditions: 4T1, 96 h. Summed up: as §1
Test [19] concerns MDA-MB-231. Put plainly: Cytotoxicity against human MDA-MB-231 cells assessed as growth inhibition after 96 hrs by SRB assay. In kind it is functional, cell-based. The following applies: MDA-MB-231, 96 h. In a few lines: as §1

Take `C=C(C)[C@@H]1CC[C@]2(C(=O)O)CC[C@]3(C)[C@H](CC[C@@H]4[C@@]5(C)CC[C@H](OC(=O)C6CCCNC6)C(C)(C)[C@@H]5CC[C@]43C)[C@@H]12` (stereo partly specified): the Ratio IC50 in [1] stood at 0.6; in [3] it was 1.1; in test [4] it was 1.2; in test [6], 1.1; in test [8] it was 0.7; in test [9], 0.5. Also, the Ratio IC50 in test [12] amounted to 3.4; in [16] it was 1.2; in test [17], 0.7. For the same molecule, the pIC50 in [2] was 4.95; in test [5] it was 5.09; in test [7] it was 5.35; in test [10], 5.34; in test [11], 5.27; in test [13], 5.80. Moreover, the pIC50 in test [14] is 5.01; in test [15], 5.31; in test [18], 5.12; in [19], 5.30.
With `C=C(C)[C@@H]1CC[C@]2(C(=O)O)CC[C@]3(C)[C@H](CC[C@@H]4[C@@]5(C)CC[C@H](NC(=O)CCC6CCNCC6)C(C)(C)[C@@H]5CC[C@]43C)[C@@H]12`, the Ratio IC50 in test [1] worked out at 2.7; in [3], 2.1; in test [4] it was 1; in test [6], 2.9; in test [8] it was 2.3; in test [9], 1.6. Moreover, the Ratio IC50 is 1.6 in [12], 2.4 in [16] and 2 in test [17]. For the same molecule, the pIC50 in test [2] was 5.36; in [5], 5.47; in [7], 5.54; in test [10] it was 5.16; in test [11] it was 5.16; in [13], 5.35. Moreover, the pIC50 is 5.59 in test [14], 5.62 in test [15], 5.52 in test [18] and 5.49 in test [19].
Take `C=C(C)[C@@H]1CC[C@]2(C(=O)O)CC[C@]3(C)[C@H](CC[C@@H]4[C@@]5(C)CC[C@H](NC(=O)CC6CCNCC6)C(C)(C)[C@@H]5CC[C@]43C)[C@@H]12`: the Ratio IC50 in test [1] was 3.9; in test [3], 2.9; in [4] it was 3.4; in test [6], 3.7; in [8], 1.8; in test [9] it was 2.5. In addition, the Ratio IC50 came out at 3.1 in test [12], 2.7 in [16] and 3.6 in [17]. The pIC50 in test [2] was 5.43; in [5], 5.59; in test [7], 5.46; in test [10], 5.57; in test [11] it was 5.04; in test [13], 5.52. For the same molecule, the pIC50 in test [14] was 5.63; in test [15] it was 5.61; in test [18], 5.29; in test [19] it was 5.50.
As for `C=C(C)[C@@H]1CC[C@]2(C(=O)O)CC[C@]3(C)[C@H](CC[C@@H]4[C@@]5(C)CC[C@H](NC(=O)CCCC6CCNCC6)C(C)(C)[C@@H]5CC[C@]43C)[C@@H]12`, the Ratio IC50 in test [1] was determined as 1.7; in [3] it was 2.7; in [4], 1.6; in test [6], 2.1; in test [8], 1.5; in [9], 1.2. Moreover, the results for the Ratio IC50 in [12], in test [16] and in [17] were 9.8, 1.4 and 1.7, respectively. The pIC50 in test [2] is 5.11; in [5], 5.28; in [7] it was 5.19; in [10], 5.25; in test [11] it was 5.04; in test [13], 6.03. For the same molecule, the pIC50 in test [14] was 5.28; in test [15], 5.36; in test [18], 5.22; in [19], 5.46.
